Experimental findings from ChEMBL document CHEMBL1132185, “3-O-Desacyl monophosphoryl lipid A derivatives: synthesis and immunostimulant activities” (J Med Chem, 1999) are described below.

Data set [1] in a line: (§1) lethal toxicity produced when compound is administered along with […] (iv). It is filed as organism-based, Homo sapiens. The following applies: mouse, in vivo.
The species named for the next data set is Homo sapiens. The data set can be described thus: Relative ex vivo cytokine induction in human whole blood stimulated with 10 ug/mL (done by ELISA)for Interleukin (IL1-beta). It is filed as functional. The method in brief:
(§2)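 Heparinized whole blood from one healthy human volunteer, 0.45 mL, was mixed with 0.05 mL PBS (pH 7.4) containing test compound. It was incubated 4 h at 37 °C with shaking, then diluted with 1.5 mL PBS and centrifuged. Supernatant TNF-α and IL-1β were quantified in duplicate by sandwich ELISA.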

Data set [2] is filed under the species Mus musculus. The data set can be described thus: Adjuvant activity was assessed by measuring tetanus toxoid-specific antibody responses in serum of mice immunised. (evaluated as IgG1). The format is functional. The method in brief: (§3)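 Mice immunised on day 0 and day 21 with tetanus toxoid (2 μg per 2 mL emulsion) plus test article in 2.5% oil-water emulsion (12% lecithin-squalene oil phase; 0.1% Tween 80-saline aqueous phase). Controls received toxoid in 2.5% oil-water vehicle. Sera were taken from the orbital plexus 14 days after the second injection, diluted 2-fold ×11 from 1:200 and tested individually by toxoid-coated ELISA. Values are test titer/vehicle control titer.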

For data set [3], the species on record is Mus musculus. The data set can be described thus: Adjuvant activity was assessed by measuring tetanus toxoid-specific antibody responses in serum of mice immunised. (evaluated as IgG2b). The format is functional. In short, it runs like this: as §3
Data set [4] is filed under the species Mus musculus. The data set can be described thus: Adjuvant activity was assessed by measuring tetanus toxoid-specific antibody responses in serum of mice immunised. (evaluated as total Ig). The format is functional. In short, it runs like this:
as §3

A short description of data set [5]: Ability to induce iNOS gene expression assessed in an in vitro system utilizing peritoneal exudate cells(PEC) from Propionibacterium acnes-primed mice. It is filed as functional. The following applies: Mus musculus; read-out: ED50 (the source's name). In short, it runs like this: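 ICR mice (female, 4-8 weeks) primed i.p. on day 0 with 1 mg heat-killed P. acnes in 0.2 mL saline; peritoneal exudate cells harvested day 4, adhered at 2 × 10^5 cells/well, nonadherent cells washed off. Test materials at various concentrations, in quadruplicate, in RPMI-1640 with 10% FCS for 24 h at 37 °C. Supernatant nitrite measured by Griess reaction; ED50 from nonlinear curve fit.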

The test system of data set [6] is Oryctolagus cuniculus. The data set can be described thus: Total temperature rise in three rabbits at a dose of 10 ug/kg. It is filed as functional. In short, it runs like this: (§4)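 USP three-rabbit pyrogen test in New Zealand white rabbits (female, 1.5–5.0 kg). Stocks were 100 µg/mL in 10% aq EtOH, diluted in D5W and given into the marginal ear vein at 3 mL/kg. Rectal temperature was taken every 30 min for 3 h and the maximum rise over baseline recorded per rabbit. MPD is the dose giving a three-rabbit total rise ≥1.2 °C.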

The species named for data set [7] is Oryctolagus cuniculus. The data set can be described thus: Minimum pyrogenic dose(MPD) was determined. It is filed as functional. In short, it runs like this: as §4
Data set [8] concerns the target Tumor necrosis factor (Homo sapiens) (UniProt P01375). The data set can be described thus: Relative ex vivo cytokine induction in human whole blood stimulated with 10 ug/mL (done by ELISA) for Tumor necrosis factor alpha. It is filed as functional, tissue-based. The method in brief:
as §2

The species entered for data set [9] is Mus musculus. The data set can be described thus: Adjuvant activity was assessed by measuring tetanus toxoid-specific antibody responses in serum of mice immunised. (evaluated as IgG2a). It is filed as functional. In short, it runs like this: as §3
Data set [10] can be described thus: as §1. The format is organism-based. The following applies: in vivo.

Structures are written as SMILES.

Chain of Tumor necrosis factor (Homo sapiens) (P01375 whole entry): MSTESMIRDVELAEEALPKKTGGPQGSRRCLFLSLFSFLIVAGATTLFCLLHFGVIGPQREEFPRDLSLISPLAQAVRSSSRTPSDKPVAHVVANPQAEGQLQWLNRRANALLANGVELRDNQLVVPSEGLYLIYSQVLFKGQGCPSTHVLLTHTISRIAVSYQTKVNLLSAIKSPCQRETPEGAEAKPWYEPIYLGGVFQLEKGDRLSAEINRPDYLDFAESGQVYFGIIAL

`CCCCCCCCCCC[C@H](CC(=O)NC1C(O)OC(COC2OC(CO)C(OP(=O)(O)O)C(OC(=O)C[C@@H](CCCCCCCCCCC)OC(=O)CCCCCCCCC)C2NC(=O)C[C@@H](CCCCCCCCCCC)OC(=O)CCCCCCCCC)C(O)C1O)OC(=O)CCCCCCCCC.CCN(CC)CC` (some centres undefined) showed an LD50 in [1] of 0.02 µg. In addition, the results for the Induction (in the data set listed under Homo sapiens; in data set [8]) were 7.3 and 3, respectively. The Adjuvant activity in the data set listed under Mus musculus [2] is 2.4; in the data set filed under Mus musculus [3], 4.3; in the data set listed under Mus musculus [4], 6.2; in the data set filed under Mus musculus [9], 6. For the same compound, the EC50 in [5] was found to be 0.05 ng/mL. In the data set with Oryctolagus cuniculus [6], this compound came in with a Fever response of 4.1 °C. The MPD in the data set filed under Oryctolagus cuniculus [7] is under 0.06 µg/kg.

Compound `CCCCCCCCCCC[C@H](CC(=O)NC1C(O)OC(COC2OC(CO)C(OP(=O)(O)O)C(OC(=O)C[C@@H](CCCCCCCCCCC)OC(=O)CCC)C2NC(=O)C[C@@H](CCCCCCCCCCC)OC(=O)CCC)C(O)C1O)OC(=O)CCC.CCN(CC)CC` (some centres undefined) displayed an LD50 in data set [10] of 4.5 µg. Besides, in data set [5], the EC50 is over 10000 ng/mL. Further, the Fever response in the data set on Oryctolagus cuniculus [6] stood at 1.5 °C. The MPD in the data set filed under Oryctolagus cuniculus [7] was determined as 10 µg/kg.

`CCCCCCCCCCCC(=O)O[C@H](CCCCCCCCCCC)CC(=O)NC1C(O)OC(COC2OC(CO)C(OP(=O)(O)O)C(OC(=O)C[C@@H](CCCCCCCCCCC)OC(=O)CCCCCCCCCCC)C2NC(=O)C[C@@H](CCCCCCCCCCC)OC(=O)CCCCCCCCCCC)C(O)C1O.CCN(CC)CC` (some centres undefined): the LD50 in data set [1] is 0.04 µg. Further, the Induction in the data set filed under Homo sapiens was 2.9; in [8], 4.6. In [5], the EC50 is 1 ng/mL. This compound also showed a Fever response with Oryctolagus cuniculus [6] of 5.3 °C. In the data set filed under Oryctolagus cuniculus [7], this compound displayed an MPD of under 2.5 µg/kg.

As to `CCCCCCCCCCC[C@H](CC(=O)NC1C(O)OC(COC2OC(CO)C(OP(=O)(O)O)C(OC(=O)C[C@@H](CCCCCCCCCCC)OC(=O)CCCCC)C2NC(=O)C[C@@H](CCCCCCCCCCC)OC(=O)CCCCC)C(O)C1O)OC(=O)CCCCC.CCN(CC)CC` (some centres undefined), the LD50 in [10] was found to be 4 µg. Also, the EC50 in data set [5] is over 10000 ng/mL. Moreover, the Fever response in the data set on Oryctolagus cuniculus [6] came out at 1.7 °C. The compound also registered an MPD in the data set listed under Oryctolagus cuniculus [7] of 10 µg/kg.

With `CCCCCCCCCCCCCC(=O)O[C@H](CCCCCCCCCCC)CC(=O)NC1C(O)OC(COC2OC(CO)C(OP(=O)(O)O)C(OC(=O)C[C@@H](CCCCCCCCCCC)OC(=O)CCCCCCCCCCCCC)C2NC(=O)C[C@@H](CCCCCCCCCCC)OC(=O)CCCCCCCCCCCCC)C(O)C1O.CCN(CC)CC` (some centres undefined), in data set [1], the LD50 is 1 µg. Besides, the Induction in the data set filed under Homo sapiens worked out at 3.4; in data set [8], 1.7. Further, the Adjuvant activity turned out to be 4.5 in the data set listed under Mus musculus [2], 4.5 in the data set listed under Mus musculus [3], 8.2 in the data set listed under Mus musculus [4] and 14.6 in the data set listed under Mus musculus [9]. In addition, in data set [5], the EC50 is 5 ng/mL. This compound had a Fever response in the data set with Oryctolagus cuniculus [6] of 0.3 °C. This compound also showed an MPD in the data set filed under Oryctolagus cuniculus [7] of 15 µg/kg.

In [10], `CCCCCCCCCCC[C@H](CC(=O)NC1C(O)OC(COC2OC(CO)C(OP(=O)(O)O)C(OC(=O)C[C@@H](CCCCCCCCCCC)OC(=O)CCCCCCC)C2NC(=O)C[C@@H](CCCCCCCCCCC)OC(=O)CCCCCCC)C(O)C1O)OC(=O)CCCCCCC.CCN(CC)CC` (some centres undefined) showed an LD50 of 0.2 µg. Also, the EC50 in data set [5] was 0.3 ng/mL. Also, the Fever response in the data set with Oryctolagus cuniculus [6] amounted to 3.9 °C. The same compound registered an MPD in the data set filed under Oryctolagus cuniculus [7] of under 2.5 µg/kg.

For the compound `CCCCCCCCCCCCCCCC(=O)O[C@H](CCCCCCCCCCC)CC(=O)NC1C(O)OC(COC2OC(CO)C(OP(=O)(O)O)C(OC(=O)C[C@@H](CCCCCCCCCCC)OC(=O)CCCCCCCCCCCCC)C2NC(=O)C[C@@H](CCCCCCCCCCC)OC(=O)CCCCCCCCCCC)C(O)C1O.CCN(CC)CC` (some centres undefined), in data set [1], the LD50 stood at 1 µg. The Induction in the data set listed under Homo sapiens was 1.4; in data set [8] it was 1.6. Further, in [5], the EC50 was found to be 10 ng/mL. This compound also displayed a Fever response in the data set with Oryctolagus cuniculus [6] of 0.6 °C. For the same compound, the MPD in the data set listed under Oryctolagus cuniculus [7] turned out to be 15 µg/kg.
